Where a SMILES comes first, the peptide text is derived from it. [ ]: non-standard residue; d: D form. The star is where a group is joined. Cbz = O=C(OCc1ccccc1)*; Ac3c = NC1(C(=O)O)CC1
Test system: not listed separately
Test: Glutathione reactivity in pH 7.4 phosphate buffer assessed decay constant at 1.25 mM
Format: physicochemical
Settings: pH 7.4, 1250 µM
Method in brief: (§1)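 HPLC reactivity at 37 °C in 0.05 M phosphate pH 7.4 with 1.0 mM EDTA and 5% acetonitrile, thiol glutathione or cysteine. Inhibitor solution 2.5 mM (stock). Aliquots injected over time on a 5–100% acetonitrile/water gradient with PDA detection 210–400 nm. Half-life and K from a one-phase decay fit, pseudo-first-order. Thiol-free control run for stability. Halved-concentration runs also reported.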

In the case of `CC(C)C[C@H](NC(=O)c1cc(C(C)(C)C)nn1C)C(=O)N(C)N(C)C#N`, the K is reported as 1.01 10^-2/min.

Test system: not listed separately
Test: Cytotoxicity against monkey LLC-MK2 cells assessed as reduction in cell viability incubated for 72 hrs by MTT assay
Format: cell-based, Macaca mulatta
Settings: rhesus monkey
Method in brief: (§2)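 Cells seeded at 5 × 10^4 cells per mL and grown 48 h (LLC-MK2 in RPMI; U2OS in high glucose DMEM). MTT 2.0 mg/mL added for 4 h, formazan dissolved in DMSO, read at 570 nm. CC50 from percent reduction versus untreated control.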

`CON(C)C(=O)CNC(=O)[C@H](Cc1ccccc1)NC(=O)OCc1ccccc1` and `N#CCNC(=O)[C@H](Cc1ccccc1)NC(=O)OCc1ccccc1` cannot be ordered by CC50 at 72 h: over 100 µM for the first, over 100 µM for the second.

`N#CC1(NC(=O)[C@H](Cc2ccccc2)NC(=O)OCc2ccccc2)CC1` and `O=CC1(NC(=O)[C@H](Cc2ccccc2)NC(=O)OCc2ccccc2)CC1` (Cbz-Phe-[Ac3c]-aldehyde) cannot be ordered by CC50 at 72 h: over 100 µM for the first, over 100 µM for the second.

`CCN(CC)C(=O)/C=C/C1(NC(=O)[C@H](Cc2ccccc2)NC(=O)OCc2ccccc2)CC1` and `CCOC(=O)/C=C/C1(NC(=O)[C@H](Cc2ccccc2)NC(=O)OCc2ccccc2)CC1` cannot be ordered by CC50 at 72 h: over 100 µM for the first, over 100 µM for the second.

`O=C(N[C@@H](Cc1ccccc1)C(=O)Nc1cnoc1)OCc1ccccc1` and `Cc1coc(NC(=O)[C@H](Cc2ccccc2)NC(=O)OCc2ccccc2)n1` cannot be ordered by CC50 at 72 h: over 100 µM for the first, over 100 µM for the second.

`CN(C#N)N(C)C(=O)[C@H](Cc1ccccc1)NC(=O)OCc1ccccc1` showed a CC50 at 72 h of 42 µM.

Test system: not listed separately
Test: Cytotoxicity against human U2OS cells assessed as reduction in cell viability incubated for 72 hrs by MTT assay
Format: cell-based
Settings: not given
Method in brief: as §2

First: N#CC1(NC(=O)[C@H](Cc2ccccc2)NC(=O)OCc2ccccc2)CC1
Second: O=CC1(NC(=O)[C@H](Cc2ccccc2)NC(=O)OCc2ccccc2)CC1 (Cbz-Phe-[Ac3c]-aldehyde)
The CC50 at 72 h of the first is 2-fold higher: 6 µM for the first, 3 µM for the second.

`O=C(N[C@@H](Cc1c[nH]c2ccccc12)C(=O)Nc1cnoc1)c1ccccc1` and `O=C(N[C@@H](Cc1ccccc1)C(=O)Nc1cnoc1)c1ccccc1` cannot be ordered by CC50 at 72 h: over 100 µM for the first, over 100 µM for the second.

`O=C(N[C@@H](Cc1ccccc1)C(=O)NC/C=N/O)OCc1ccccc1` and `N#CCNC(=O)[C@H](Cc1ccccc1)NC(=O)OCc1ccccc1` cannot be ordered by CC50 at 72 h: over 100 µM for the first, over 100 µM for the second.

First: O=C(N[C@@H](Cc1ccccc1)C(=O)Nc1cnoc1)OCc1ccccc1
Second: CN(C#N)N(C)C(=O)[C@H](Cc1ccccc1)NC(=O)OCc1ccccc1
The CC50 at 72 h of the first is higher: over 100 µM for the first, 10.2 µM for the second.

`CNC(=O)/C=C/C1(NC(=O)[C@H](Cc2ccccc2)NC(=O)OCc2ccccc2)CC1` showed a CC50 at 72 h of over 100 µM.

Test system: not listed separately
Test: L-Cysteine reactivity in pH 7.4 phosphate buffer assessed as half life at 2.5 mM by HPLC analysis
Format: physicochemical
Settings: phosphate buffer with L-cysteine
Method in brief: as §1

Work on `O=CC1(NC(=O)[C@H](Cc2ccccc2)NC(=O)OCc2ccccc2)CC1` (Cbz-Phe-[Ac3c]-aldehyde) yielded a half-life at 2500 µM of 22.2 min.

Test system: Trypanosoma cruzi
Test: Trypanocidal activity against Trypanosoma cruzi Y intracellular amastigote form infected in human U2OS cells
Settings: not given

First: N#CC1(NC(=O)[C@H](Cc2ccccc2)NC(=O)OCc2ccccc2)CC1
Second: O=CC1(NC(=O)[C@H](Cc2ccccc2)NC(=O)OCc2ccccc2)CC1 (Cbz-Phe-[Ac3c]-aldehyde)
The EC50 of the first is 10-fold higher: 1 µM for the first, 0.1 µM for the second. The second is the more potent here.

Compared with `O=C(N[C@@H](Cc1c[nH]c2ccccc12)C(=O)Nc1cnoc1)c1ccccc1`, `O=C(N[C@@H](Cc1ccccc1)C(=O)Nc1cnoc1)c1ccccc1` is 3.7-fold lower in EC50: 22.4 µM for the first, 6 µM for the second. The second is the more potent here.

First: O=C(N[C@@H](Cc1ccccc1)C(=O)NC/C=N/O)OCc1ccccc1
Second: N#CCNC(=O)[C@H](Cc1ccccc1)NC(=O)OCc1ccccc1
The EC50 of the first is higher: over 100 µM for the first, 3.6 µM for the second.

Going from `O=C(N[C@@H](Cc1ccccc1)C(=O)Nc1cnoc1)OCc1ccccc1` to `CN(C#N)N(C)C(=O)[C@H](Cc1ccccc1)NC(=O)OCc1ccccc1`, the EC50 falls from 5.1 µM to 3.2 µM (1.6-fold). The second is the more potent here.

`CC(C)C[C@H](NC(=O)c1cc(C(C)(C)C)nn1C)C(=O)N(C)N(C)C#N` and `CNC(=O)/C=C/C1(NC(=O)[C@H](Cc2ccccc2)NC(=O)OCc2ccccc2)CC1` are within 1.5-fold of each other in EC50: 8.4 µM for the first, 12.1 µM for the second.

Test system: not listed separately
Test: Selectivity index, ratio of CC50 for human U2OS cells assessed as reduction in cell viability incubated for 72 hrs by MTT assay to EC50 for Trypanosoma cruzi […]
Format: toxicity, cell-based
Settings: read-out: Ratio CC50/EC50

Compared with `N#CC1(NC(=O)[C@H](Cc2ccccc2)NC(=O)OCc2ccccc2)CC1`, `O=CC1(NC(=O)[C@H](Cc2ccccc2)NC(=O)OCc2ccccc2)CC1` (Cbz-Phe-[Ac3c]-aldehyde) is higher in selectivity ratio at 72 h: 4.4 for the first, 58.4 for the second.

`O=C(N[C@@H](Cc1c[nH]c2ccccc12)C(=O)Nc1cnoc1)c1ccccc1` and `O=C(N[C@@H](Cc1ccccc1)C(=O)Nc1cnoc1)c1ccccc1` cannot be ordered by selectivity ratio at 72 h: over 8.2 for the first, over 16.6 for the second.

`O=C(N[C@@H](Cc1ccccc1)C(=O)Nc1cnoc1)OCc1ccccc1` and `N#CCNC(=O)[C@H](Cc1ccccc1)NC(=O)OCc1ccccc1` cannot be ordered by selectivity ratio at 72 h: over 19.6 for the first, over 27.8 for the second.

First: CN(C#N)N(C)C(=O)[C@H](Cc1ccccc1)NC(=O)OCc1ccccc1
Second: CNC(=O)/C=C/C1(NC(=O)[C@H](Cc2ccccc2)NC(=O)OCc2ccccc2)CC1
The selectivity ratio at 72 h of the first is lower: 3.2 for the first, over 8.2 for the second.

Test system: Trypanosoma cruzi
Test: Trypanocidal activity against Trypanosoma cruzi […] relative to benznidazole
Format: functional
Settings: not given

For `O=CC1(NC(=O)[C@H](Cc2ccccc2)NC(=O)OCc2ccccc2)CC1` (Cbz-Phe-[Ac3c]-aldehyde), the “fold change (FC)” value was 10.

Test system: not listed separately
Test: L-Cysteine reactivity in pH 7.4 phosphate buffer assessed as decay constant
Format: physicochemical
Settings: not given
Method in brief: as §1

With `COC(=O)C1=C(C#N)NC(C)=C(C(=O)OC(C)C)C1c1cccc([N+](=O)[O-])c1` (configuration not stated) [NILVADIPINE] the K was 1.41 10^-2/min.
In the case of `O=CC1(NC(=O)[C@H](Cc2ccccc2)NC(=O)OCc2ccccc2)CC1` (Cbz-Phe-[Ac3c]-aldehyde), the K is reported as 3.12 10^-2/min.
For `N#CCNC(=O)[C@H](Cc1ccccc1)NC(=O)c1ccccc1`, the K was 9.33 10^-2/min.

With `N#CC1(NC(=O)[C@H](Cc2ccccc2)NC(=O)c2ccccc2)CC1` the K was 0.436 10^-2/min.

Test system: Trypanosoma cruzi
Test: Trypanocidal activity against Trypanosoma cruzi Tulahuen LacZ intracellular amastigote form infected in monkey LLC-MK2 cells incubated for 72 hrs by chlorophenol red beta-D-galactopyranoside substrate based spectrophotometric assay
Format: functional, organism-based
Settings: LLC-MK2, 72 h
Method in brief: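 LLC-MK2 at 5 × 10^4 cells per mL infected with Tulahuen LacZ trypomastigotes at 5 × 10^5 per mL, 24 h at 37 °C, 5% CO2. Extracellular parasites washed off. Compounds 1.95–250 µM (DMSO) added for 72 h. […] Benznidazole as positive control, DMSO as negative.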

`CON(C)C(=O)CNC(=O)[C@H](Cc1ccccc1)NC(=O)OCc1ccccc1` and `N#CCNC(=O)[C@H](Cc1ccccc1)NC(=O)OCc1ccccc1` cannot be ordered by EC50: over 100 µM for the first, over 100 µM for the second.

`N#CC1(NC(=O)[C@H](Cc2ccccc2)NC(=O)OCc2ccccc2)CC1` and `O=CC1(NC(=O)[C@H](Cc2ccccc2)NC(=O)OCc2ccccc2)CC1` (Cbz-Phe-[Ac3c]-aldehyde) cannot be ordered by EC50: over 100 µM for the first, over 100 µM for the second.

Going from `CCN(CC)C(=O)/C=C/C1(NC(=O)[C@H](Cc2ccccc2)NC(=O)OCc2ccccc2)CC1` to `CCOC(=O)/C=C/C1(NC(=O)[C@H](Cc2ccccc2)NC(=O)OCc2ccccc2)CC1`, the EC50 falls from over 100 µM to 79.6 µM.

Compared with `O=C(N[C@@H](Cc1ccccc1)C(=O)Nc1cnoc1)OCc1ccccc1`, `Cc1coc(NC(=O)[C@H](Cc2ccccc2)NC(=O)OCc2ccccc2)n1` is higher in EC50: 25.8 µM for the first, over 100 µM for the second. The first is the more potent here.

First: CC(C)C[C@H](NC(=O)c1cc(C(C)(C)C)nn1C)C(=O)N(C)N(C)C#N
Second: CN(C#N)N(C)C(=O)[C@H](Cc1ccccc1)NC(=O)OCc1ccccc1
The EC50 of the first is 2.6-fold lower: 8.4 µM for the first, 21.7 µM for the second. The first is the more potent here.

`N#CCNC(=O)[C@H](Cc1ccccc1)NC(=O)c1ccccc1` and `N#CC1(NC(=O)[C@H](Cc2ccccc2)NC(=O)c2ccccc2)CC1` cannot be ordered by EC50: over 100 µM for the first, over 100 µM for the second.

Target: Cruzipain (Trypanosoma cruzi, UniProt P25779)
Sequence (P25779 whole entry): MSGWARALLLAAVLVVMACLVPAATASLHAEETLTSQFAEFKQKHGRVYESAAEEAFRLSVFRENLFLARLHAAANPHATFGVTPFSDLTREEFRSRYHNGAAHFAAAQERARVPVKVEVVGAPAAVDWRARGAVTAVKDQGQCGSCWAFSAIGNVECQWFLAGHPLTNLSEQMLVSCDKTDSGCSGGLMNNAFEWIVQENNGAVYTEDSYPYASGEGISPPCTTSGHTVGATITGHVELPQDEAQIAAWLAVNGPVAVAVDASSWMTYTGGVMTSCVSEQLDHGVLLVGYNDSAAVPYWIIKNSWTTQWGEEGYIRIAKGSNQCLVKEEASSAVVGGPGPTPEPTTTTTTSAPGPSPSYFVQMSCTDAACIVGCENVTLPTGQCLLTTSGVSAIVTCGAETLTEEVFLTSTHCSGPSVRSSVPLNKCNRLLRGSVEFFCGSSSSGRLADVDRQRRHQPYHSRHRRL
Test: Covalent inhibition of Trypanosoma cruzi cruzipain using Z-Phe-Arg-7-amidomethylcoumarin as substrate measured after 5 mins by fluorometric analysis
Settings: not given
Method in brief: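 Recombinant cruzain catalytic domain (no C-terminal extension), 0.15 nM, activated 20 min in 100 mM acetate pH 5.5, 300 mM NaCl, 5 mM DTT, then 2 min with inhibitor. Assay buffer adds 5% DMSO and 0.01% Triton X-100. Z-FR-AMC hydrolysis read at 355/460 nm, 37 °C, over 5 min. Wells checked for precipitation and background fluorescence.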

First: CON(C)C(=O)CNC(=O)[C@H](Cc1ccccc1)NC(=O)OCc1ccccc1
Second: O=C(N[C@@H](Cc1ccccc1)C(=O)NC/C=N/O)OCc1ccccc1
The Ki of the first is 10-fold higher: 100 µM for the first, 10 µM for the second.

Going from `O=C(N[C@@H](Cc1c[nH]c2ccccc12)C(=O)Nc1cnoc1)c1ccccc1` to `O=C(N[C@@H](Cc1ccccc1)C(=O)Nc1cnoc1)c1ccccc1`, the Ki rises from 10 µM to 20 µM (2-fold). The first binds more tightly here.

Test system: not listed separately
Test: Glutathione reactivity in pH 7.4 phosphate buffer assessed as half life at 2.5 mM by HPLC analysis
Format: physicochemical
Settings: phosphate buffer with glutathione
Method in brief: as §1

Going from `COC(=O)C1=C(C#N)NC(C)=C(C(=O)OC(C)C)C1c1cccc([N+](=O)[O-])c1` (configuration not stated) [NILVADIPINE] to `O=CC1(NC(=O)[C@H](Cc2ccccc2)NC(=O)OCc2ccccc2)CC1` (Cbz-Phe-[Ac3c]-aldehyde), the half-life at 2500 µM falls from over 5000 min to 40 min.

Test system: not listed separately
Test: L-Cysteine reactivity in pH 7.4 phosphate buffer assessed as decay constant at 1.25 mM
Format: physicochemical
Settings: pH 7.4, 1250 µM
Method in brief: as §1

For `CC(C)C[C@H](NC(=O)c1cc(C(C)(C)C)nn1C)C(=O)N(C)N(C)C#N`, the K was 3.15 10^-2/min.

Test system: not listed separately
Test: Glutathione reactivity in pH 7.4 phosphate buffer assessed as decay constant
Format: physicochemical
Settings: not given
Method in brief: as §1

For `O=CC1(NC(=O)[C@H](Cc2ccccc2)NC(=O)OCc2ccccc2)CC1` (Cbz-Phe-[Ac3c]-aldehyde), the K was 1.73 10^-2/min.

Test system: not listed separately
Test: Selectivity index, ratio of CC50 for monkey LLC-MK2 cells assessed as reduction in cell viability incubated for 72 hrs by MTT assay to EC50 for Trypanosoma cruzi Tulahuen LacZ intracellular amastigote form infected in monkey LLC-MK2 cells incubated for 72 hrs by chlorophenol red beta-D-galactopyranoside substrate based spectrophotometric assay
Format: toxicity
Settings: read-out: Ratio CC50/EC50

Compared with `O=C(N[C@@H](Cc1ccccc1)C(=O)Nc1cnoc1)OCc1ccccc1`, `N#CCNC(=O)[C@H](Cc1ccccc1)NC(=O)OCc1ccccc1` is lower in selectivity ratio at 72 h: over 3.9 for the first, 1.1 for the second.

`CN(C#N)N(C)C(=O)[C@H](Cc1ccccc1)NC(=O)OCc1ccccc1` and `CCOC(=O)/C=C/C1(NC(=O)[C@H](Cc2ccccc2)NC(=O)OCc2ccccc2)CC1` cannot be ordered by selectivity ratio at 72 h: 1.9 for the first, over 1.2 for the second.

From ChEMBL document CHEMBL4699421 (RSC Med Chem, 2020)
